Data reported in ChEMBL document CHEMBL1131033, “Selective endothelin A receptor antagonists. 4. Discovery and structure-activity relationships of stilbene acid and alcohol derivatives” (J Med Chem, 1998).

What follows are compounds tested against T1, Endothelin-1 receptor (Rattus norvegicus) (UniProt P26684) (assay: Concentration required to inhibit 50% Et-1 binding to Endothelin A receptor in rat A-10 cells.). Settings: A10; concentration not given here.
T1 sequence (whole entry): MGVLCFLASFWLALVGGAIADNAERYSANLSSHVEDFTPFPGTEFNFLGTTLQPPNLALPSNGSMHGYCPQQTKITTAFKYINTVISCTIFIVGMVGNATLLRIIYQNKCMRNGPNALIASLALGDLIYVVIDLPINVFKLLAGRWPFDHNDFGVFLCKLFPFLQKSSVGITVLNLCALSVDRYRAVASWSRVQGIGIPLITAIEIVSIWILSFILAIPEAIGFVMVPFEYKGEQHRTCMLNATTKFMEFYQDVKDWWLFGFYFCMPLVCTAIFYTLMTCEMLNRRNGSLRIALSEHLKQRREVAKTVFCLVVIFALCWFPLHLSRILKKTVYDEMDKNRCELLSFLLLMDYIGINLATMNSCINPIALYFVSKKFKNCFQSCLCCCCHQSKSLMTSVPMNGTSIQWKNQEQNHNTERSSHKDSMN
Type: cell-based
Set-up: concentration or dose not given beside the values
Procedure, shortened: (§1)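 Rat aortic smooth muscle A10 cells grown to confluence in DMEM with 10% FBS, harvested, and frozen. Nonspecific binding defined with 500 nM unlabeled ET-1. Bound ligand separated by vacuum filtration and gamma-counted. IC50 from curve fitting, usually in duplicate.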

| inhibition [%] | Compound |
| --- | --- |
| < 20 | COC/C(=C/c1cc(OCc2ccsc2)ccc1C#N)c1ccccc1C |
| < 20 | Nc1ccc(OCc2ccsc2)cc1/C=C(/C(=O)O)c1ccccc1F |
| < 20 | COc1ccc(/C(=C\c2cc(OCc3ccsc3)ccc2C#N)C(=O)O)cc1 |
| < 20 | COc1ccc(C#N)c(/C=C(/C(=O)O)c2ccccc2)c1 |

What follows are compounds tested against T2, Endothelin-1 receptor (Rattus norvegicus, UniProt P26684) (assay: Concentration required to inhibit 50% Et-1 binding to endothelin A receptor in rat A-10 cells.). Settings: not given.
T2 sequence (P26684 whole entry): T1 sequence (whole entry)
Type: cell-based, A10
Procedure, shortened: as §1

| Compound | IC50 [nM] |
| --- | --- |
| N#Cc1ccc(OCc2ccsc2)cc1/C=C(/C(=O)O)c1ccccc1Cl | 200 |
| N#Cc1ccc(OCc2ccsc2)cc1/C=C(/CCC(=O)O)c1ccccc1 | 700 |
| O=C(O)CC/C(=C/c1cccc(OCc2ccccc2)c1)c1ccccc1 | 5300 |
| O=C(O)/C(=C/c1cc(OCc2ccsc2)ccc1[N+](=O)[O-])c1c(F)cccc1Cl | 2000 |
| O=C(O)/C(=C/c1cc(OCc2ccccc2)ccc1[N+](=O)[O-])c1ccccc1 | 600 |
| O=[N+]([O-])c1ccc(OCc2ccsc2)cc1/C=C(/CO)c1ccccc1Cl | 400 |
| O=C(O)/C(=C/c1cc(OCc2ccsc2)ccc1[N+](=O)[O-])c1ccccc1 | 500 |
| N#Cc1ccc(OCc2ccsc2)cc1/C=C(/C(=O)O)c1ccc2c(c1)OCO2 | 200 |
| O=[N+]([O-])c1ccc(OCc2ccsc2)cc1/C=C(/CO)c1ccccc1 | 1400 |

More lines, now with the values ahead:

| IC50 [nM] | Compound |
| --- | --- |
| 300 | Cc1ccccc1/C(=C\c1cc(OCc2ccsc2)ccc1C#N)CO |
| 1300 | O=C(O)/C(=C/c1cc(OCc2ccsc2)ccc1[N+](=O)[O-])c1ccccc1Cl |
| 2100 | OC/C(=C/c1cc(OCc2ccsc2)ccc1Br)c1ccccc1 |
| 1100 | COc1cccc(/C(=C\c2cc(OCc3ccsc3)ccc2C#N)C(=O)O)c1 |
| 6000 | O=C(O)/C(=C/c1cccc(OCc2ccccc2)c1)c1ccccc1 |
| 1300 | N#Cc1ccc(OCc2ccc3c(c2)OCO3)cc1/C=C(/C(=O)O)c1ccccc1 |
| 800 | N#Cc1ccc(OCc2ccsc2)cc1/C=C(/CO)c1ccccc1 |
| 150 | N#Cc1ccc(OCc2cccnc2)cc1/C=C(/C(=O)O)c1ccccc1 |
| 2000 | O=C(O)CCC(Oc1cccc(OCc2ccccc2)c1)c1ccccc1 (stereo not given) |
| 600 | O=C(O)/C(=C/c1cc(OCc2ccsc2)ccc1[N+](=O)[O-])c1ccccc1F |
| 700 | O=C(O)/C(=C/c1cc(OCc2ccsc2)ccc1Br)c1ccccc1 |
| 300 | Cc1ccccc1/C(=C\c1cc(OCc2ccsc2)ccc1C#N)C(=O)O |
